GASC1 inh = inhibitors of GASC-1 (KDM4C) histone demethylase, primary screen, biochemical, single concentration HTS; inhibition, % at 12.5 µM; GST-KDM4C 2-372, H3K9me3 peptide, LANCE TR-FRET; 0.15% of 96,000 active; Lysine-specific demethylase 4C (Homo sapiens), Q9H3R0;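 active = mean replicate inhibition above about 25%, with at least 55% of replicates also reaching it, limit read from the data, passing the limit was not always enough; inconclusive = only one of those two conditions met; inactive = neither condition met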
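Material: GST-tagged GASC-1 (JMJD2C) catalytic fragment, aa 2-372. Input: enzyme final amount 10 nM. Medium: HEPES buffer, pH 7.5, plus ascorbate. Reagent: H3K9me3 peptide substrate, Fe(II), 2-oxoglutarate. Doses: single dose. Times: reaction 30 min RT, detection step 1 h RT. Measured by: LANCE TR-FRET. Evaluation: Fall in 671/618 emission ratio as inhibition.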
IDH1 R132H inh = inhibitors of IDH1 R132H reductase, primary screen, biochemical, plate reader, single point | 0.18% of 70,000 active | diaphorase/resazurin fluorescence, 60 min | Isocitrate dehydrogenase [NADP] cytoplasmic (Homo sapiens), O75874 | inhibition, % at 10 µM | AID 624101, 2012; in the data active = inhibition above about 34%; inconclusive = no clear call, values can overlap the other calls; inactive = below about 11%
Target sequence (O75874 whole entry R132H): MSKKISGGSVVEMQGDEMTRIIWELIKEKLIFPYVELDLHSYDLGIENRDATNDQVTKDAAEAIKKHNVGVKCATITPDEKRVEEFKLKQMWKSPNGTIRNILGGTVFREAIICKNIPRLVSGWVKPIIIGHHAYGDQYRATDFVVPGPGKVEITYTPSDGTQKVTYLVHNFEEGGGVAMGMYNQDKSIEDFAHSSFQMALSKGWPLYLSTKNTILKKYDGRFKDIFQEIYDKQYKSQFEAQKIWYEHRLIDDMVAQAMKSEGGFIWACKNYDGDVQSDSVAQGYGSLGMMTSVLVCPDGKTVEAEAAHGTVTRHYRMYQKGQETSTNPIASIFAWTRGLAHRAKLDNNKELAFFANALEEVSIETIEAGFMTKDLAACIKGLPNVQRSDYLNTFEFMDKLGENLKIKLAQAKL
T cruzi growth-1 = T. cruzi intracellular proliferation inhibitors, primary screen, cell-based, beta-gal Tulahuen parasites, NIH3T3 host, luminescence. AID 624255, 2012. 5.9% of 77,000 active. inhibition, % at 8.34 µM. T. cruzi beta-gal in NIH3T3, GalScreen luminescence, 90 h;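 active = mean inhibition above about 93%, with at least 55% of replicates each passing it, limit read from the data, passing the limit was not always enough; inconclusive = only one of those two conditions holds; inactive = neither condition holds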
Pf Dd2 growth = P. falciparum Dd2 growth inhibitors, primary screen, SYBR Green fluorescence, single dose replicates; 2.3% of 94,000 active; activity change, % at 10 µM; 72 h; active compounds read low; AID 1159554, 2015; in the data active = activity change below about -80%; inconclusive = no clear call, values can overlap the other calls
T cruzi growth-2 = T. cruzi intracellular proliferation inhibitors, confirmation, cell-based, NIH3T3 host, beta-gal parasite, luminescence, cherry-pick; shares compounds with T cruzi growth-1; T. cruzi beta-gal in NIH3T3, GalScreen luminescence, 90 h; inhibition, % at 8.35 µM; 72% of 5,600 active;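 active = mean replicate inhibition above about 95% and at least 55% of replicates individually reaching it, limit read from the data; inconclusive = only one of the two criteria is met; inactive = neither criterion is met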
T cruzi growth-3 = inhibitors of intracellular T. cruzi replication, confirmation, NIH3T3 host cells, beta-gal parasites, cherry-pick, set 2. shares compounds with T cruzi growth-1. T. cruzi beta-gal in NIH3T3, GalScreen luminescence, 90 h. inhibition, % at 2.09 µM. 21% of 5,600 active. AID 651740, 2012;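 active = mean inhibition above about 95%, with at least 55% of replicates also reaching it, limit read from the data; inconclusive = meets just one of the two conditions; inactive = meets neither condition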
NIH3T3 tox = cytotoxicity in mouse NIH/3T3 fibroblasts, confirmation, cytotoxicity control for T. cruzi proliferation inhibitor project, cell-based, cherry-pick, single point. shares compounds with T cruzi growth-1. NIH/3T3 viability, CellTiter-Glo ATP luminescence, 90 h. cytotoxicity (signal decrease), % at 8.35 µM. 14% of 5,600 active. AID 651742, 2012;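 active = mean signal decrease across replicates above about 35% based on untreated-well scatter, with enough replicates individually passing, limit read from the data; inconclusive = no rule stated though some were filed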
NIH3T3 tox 2 = NIH/3T3 fibroblast cytotoxicity, confirmation, cytotoxicity control, cell-based, cherry-pick, single point, set 2; shares compounds with T cruzi growth-1; AID 651744, 2012; NIH/3T3 viability, CellTiter-Glo ATP luminescence, 90 h; inhibition, % at 24.9 µM; 56% of 5,600 active;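 active = mean loss of cell viability signal at or above a set limit, and enough replicates individually reaching it; inconclusive = meets only the mean limit or only the replicate share; inactive = meets neither condition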
Hits are given with their value; n = inactive; u = inconclusive; x = no result shown. Only some compounds are listed: those with a hit (about 5.8% of all), similar ones and a draw of the others.

SMILES	GASC1 inh	IDH1 R132H inh	T cruzi growth-1	Pf Dd2 growth	T cruzi growth-2	T cruzi growth-3	NIH3T3 tox	NIH3T3 tox 2
C[C@@H]1CCCCO[C@@H](CN(C)Cc2ccc(Cl)c(Cl)c2)[C@@H](C)CN([C@@H](C)CO)C(=O)c2cc(NC(=O)Cc3ccccc3)ccc2O1	n	n	98	n	106	n	n	n
O=C([C@H]1N[C@H]2c3ccc(C4=CCCCC4)c(=O)n3C[C@H]2[C@@H]1CO)N1CCC(Cc2ccccc2)CC1	n	x	n	x	x	x	x	x
C[C@H]1CCCCO[C@H](CN(C)S(=O)(=O)c2ccc(Cl)cc2)[C@@H](C)CN([C@@H](C)CO)C(=O)c2cc(NC(=O)c3ccncc3)ccc2O1	n	n	n	n	x	x	x	x
Cc1ccc(S(=O)(=O)N(C)C[C@@H]2Oc3c(NC(=O)NC4CCCCC4)cccc3C(=O)N([C@H](C)CO)C[C@H]2C)cc1	n	x	n	n	x	x	x	x
Cc1ccc(S(=O)(=O)N(C)C[C@@H]2Oc3ccc(NC(=O)NC4CCCCC4)cc3CC(=O)N([C@H](C)CO)C[C@@H]2C)cc1	n	n	n	n	x	x	x	x
COC(=O)c1cnn(-c2ccccc2)c1C=Nc1ccc(C)cc1	x	n	x	x	x	x	x	x
COc1ccc(S(=O)(=O)N(C)C[C@H]2OCCCC[C@@H](C)Oc3ccc(NS(=O)(=O)c4ccc(C)cc4)cc3C(=O)N([C@H](C)CO)C[C@@H]2C)cc1	n	x	n	n	x	x	x	x
COCC(=O)N(C)C[C@H]1Oc2ncc(C#Cc3ccccc3)cc2C(=O)N([C@H](C)CO)C[C@H]1C	n	x	n	n	x	x	x	x
C[C@H](CO)N1C[C@H](C)[C@@H](CN(C)C(=O)Nc2ccc(C(F)(F)F)cc2)OCCCC[C@H](C)Oc2ccc(NC(=O)CCC(F)(F)F)cc2C1=O	n	x	101	n	108	n	n	n
CCc1csc(N2[C@H](C#N)[C@@H](c3ccc(-c4ccc(F)cc4)cc3)[C@H]2CO)n1	n	x	106	n	106	99	n	u
O=C(NC1CCCCC1)N1CC2(C1)[C@H](c1ccccc1)[C@H](CO)N2CC1CC1	n	x	x	n	x	x	x	x
CCc1csc(N2[C@@H](C#N)[C@@H](c3ccc(C4=CCCC4)cc3)[C@@H]2CO)n1	n	x	101	n	103	n	42	77
CC(C)C#Cc1cnc2c(c1)C(=O)N([C@@H](C)CO)C[C@@H](C)[C@@H](CN(C)Cc1ccccc1F)O2	n	n	n	x	x	x	x	x
O=C(CC1CC1)Nc1ccc2c(c1)[C@@H]1C[C@@H](CC(=O)N3CCCCC3)O[C@@H](CO)[C@@H]1O2	n	n	104	n	n	n	n	n
COCC(=O)N1CCC2(CC1)CN(Cc1ccccn1)[C@@H](CO)c1[nH]c3cc(OC)ccc3c12	n	x	x	n	x	x	x	x
O=C(C[C@@H]1CC[C@@H]2[C@H](COC[C@H](O)CN2C(=O)Nc2ccc3c(c2)OCO3)O1)N1CCN(c2ccccc2)CC1	n	x	x	n	x	x	x	x
N#C[C@H]1[C@H](c2ccc(-c3cccc(F)c3)cc2)[C@H](CO)N1S(=O)(=O)c1cccc(F)c1	n	x	96	n	108	n	37	57
N#C[C@@H]1[C@@H](c2ccc(C#Cc3cccc(F)c3)cc2)[C@H](CO)N1C(=O)C1CCC1	n	x	99.2	n	104.0	105.2	n	n
COc1ccccc1-c1cnc2c(c1)C(=O)N([C@H](C)CO)C[C@H](C)[C@@H](CN(C)Cc1cccc(F)c1)O2	n	n	u	n	102	n	n	42
N#C[C@@H]1N[C@H](CO)[C@H]1c1ccc(-c2ccccc2F)cc1	n	x	102	n	n	n	n	n
CC(=O)N1CCCCN2[C@@H](CO)[C@H](c3ccc(-c4ccc(C)cc4)cc3)[C@@H]2C1	n	x	120	n	n	n	u	76
C[C@H](CO)N1C[C@H](C)[C@@H](CN(C)C(=O)Nc2ccccc2)OCCCC[C@H](C)Oc2ccc(NS(=O)(=O)c3ccc(Cl)cc3)cc2C1=O	n	x	n	n	x	x	x	x
C[C@H](CO)N1C[C@H](C)[C@H](CN(C)C(=O)C2CC2)Oc2cc(C#CCN(C)C)ccc2S1(=O)=O	n	n	95	n	109	n	n	n
COc1ccc(S(=O)(=O)N(C)C[C@H]2OCCCC[C@H](C)Oc3ccc(NS(=O)(=O)c4ccc(C)cc4)cc3C(=O)N([C@H](C)CO)C[C@@H]2C)cc1	n	n	u	n	110	n	n	n
C[C@@H]1CN([C@@H](C)CO)C(=O)Cc2cc(NC(=O)Nc3cccc4ccccc34)ccc2O[C@H]1CN(C)Cc1ccc(Oc2ccccc2)cc1	n	n	u	n	105	107	n	n
CC(C)CC#Cc1ccc2c(c1)O[C@@H](CN(C)CC1CCOCC1)[C@@H](C)CN([C@H](C)CO)S2(=O)=O	n	x	118	n	108	n	n	104
COCC#Cc1cnc2c(c1)C(=O)N([C@@H](C)CO)C[C@H](C)[C@@H](CN(C)Cc1ccc3c(c1)OCO3)O2	n	x	x	n	x	x	x	x
C[C@H]1CN([C@@H](C)CO)S(=O)(=O)c2ccc(C3=CCCCC3)cc2O[C@@H]1CN(C)Cc1cncnc1	n	n	102.4	n	101.8	n	55.0	69.2
C[C@@H]1CN([C@H](C)CO)C(=O)c2cc(NC(=O)CCC(F)(F)F)ccc2O[C@@H](C)CCCCO[C@H]1CN(C)C(=O)Nc1ccc(C(F)(F)F)cc1	n	x	n	n	x	x	x	x

Assay outcomes (PubChem)
